Reference: publication PMC5753398 (Journal of the American Chemical Society, 2017)

How the values were obtained:
[1] = tested on: Shh-mediated Hedgehog signaling (Gli-controlled Firefly luciferase) in NIH3T3 cells; assay: Gli-reporter dual luciferase assay in Shh-N-stimulated NIH3T3 cells; assay type: cell-based, mouse
[2] = tested on: Shh / Hedgehog pathway activation; conditions: read-out: IC50, Shh inhibitory activity in vitro and in cells; similar cell-based assay; cited from earlier work
[3] = tested on: GST-Shh, GST-Ihh, or GST-Dhh; assay: Competition assay for Hh analog selectivity; assay type: binding, human; conditions: 10 μM robotnikinin + 400 nM FLAG-HL2-m5
Procedure, shortened: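 Competition format: PBS containing 10 μM competitor plus 400 nM FLAG-tagged macrocyclic peptide (recombinant, E. coli) added to wells coated with GST-Shh, GST-Ihh or GST-Dhh (E. coli BL21(DE3)-expressed, Ni-NTA purified). Wells then developed by HRP anti-FLAG antibody, o-phenylenediamine/urea peroxide substrate (pH 5.0) and A450. Relative affinity = (1 − % inhibition)GST-Hh/(1 − % inhibition)GST-Shh. Triplicate, mean and SD.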

Shh/Patched interaction = conditions: read-out: IC50 for inhibition of the Shh/Patched interaction in vitro; ref 25a; cited from earlier work

## CC1=C2C[C@H]3[C@@H](CC=C4C[C@@H](O)CC[C@@]43C)[C@@H]2CC[C@]12O[C@@H]1C[C@H](C)CN[C@H]1[C@H]2C [cyclopamine]
[1]; 10 μM, assay validation
  Inhibition of Shh-induced luminescence: full inhibition

## c1ccc2c(Oc3nc(Nc4ccc(N5CCOCC5)cc4)c4ncn(C5CCCCC5)c4n3)cccc2c1 [purmorphamine]
[1]; 5 μM purmorphamine added to cells treated with 10 μM HL2-m5
  Effect on signaling pathway in HL2-m5-treated cells: restored activation

## O=C(C[C@@H]1C/C=C/CCC(=O)O[C@H](c2ccccc2)CNC1=O)NCc1ccc(Cl)cc1 [robotnikinin]
[2]
  IC50: ~15 µM
[3]
  Affinity toward Ihh and Dhh relative to Shh: significantly lower affinity

## Ac-TLDDMEEMDGLSD-NH2 [L2-pep]
[1]; concentrations up to 30 μM, identical conditions
  Inhibitory activity in Gli-reporter assay: no inhibitory activity

## HHIP370–390: linear HHIP L2-derived peptide from the literature (GDGMITLDDMEEMDGLSDFTG; UniProt Q96QV1 370-390, looked up, fragment)
Shh/Patched interaction
  IC50: 150 µM
